# Test results published in ChEMBL document CHEMBL3877247, “Identification of an indol-based derivative as potent and selective varicella zoster virus (VZV) inhibitor” (Eur J Med Chem, 2016).
# Assays:
# Human alphaherpesvirus 3 [1] = assay: Antiviral activity against thymidine Kinase expressing Varicella-Zoster virus OKA infected in HEL cells assessed as inhibition of virus plaque formation; format: functional, cell-based; conditions: Human alphaherpesvirus 3, OKA
# How it was run: (§1)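 Confluent HEL cell monolayers were infected with 20 PFU of VZV and incubated with varying compound concentrations. Plaques were scored once plaque formation was complete in untreated infected controls.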
# [2] = Cytotoxicity against HEL cells assessed as alteration of cell morphology after 3 days by microscopic method; format: toxicity, cell-based; conditions: human
# How it was run: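 HEL cultures were exposed to compound at varying concentrations. Cytotoxicity was recorded as the minimum cytotoxic concentration, the lowest concentration giving a microscopically detectable alteration of cell morphology.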
# Human betaherpesvirus 5 [3] = assay: Antiviral activity against Human cytomegalovirus Davis infected in HEL cells assessed as inhibition of virus plaque formation; format: functional, cell-based; conditions: Human betaherpesvirus 5, Davis
# Human alphaherpesvirus 3 [4] = assay: Antiviral activity against thymidine kinase deficient Varicella-Zoster virus 07-1 infected in HEL cells assessed as inhibition of virus plaque formation; format: functional, cell-based; conditions: Human alphaherpesvirus 3, 07-1, HEL
# How it was run: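 Confluent HEL fibroblast monolayers were infected with 20 PFU of TK⁻ VZV strain 07-1 and incubated with varying compound concentrations. Plaques were recorded once plaque formation reached completion in untreated infected controls.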
# Human alphaherpesvirus 1 [5] = assay: Antiviral activity against Herpes simplex virus 1 KOS infected in HEL cells assessed as inhibition of virus plaque formation; format: functional, cell-based; conditions: Human alphaherpesvirus 1, KOS
# Human alphaherpesvirus 2 = assay: Antiviral activity against Herpes simplex virus 2 G infected in HEL cells assessed as inhibition of virus plaque formation; format: functional, cell-based; conditions: Human alphaherpesvirus 2, strain G
# [6] = Cytotoxicity against HEL cells assessed as growth inhibition after 3 days by coulter counter method; format: toxicity, cell-based; conditions: human; for CC50: hel, 72 h; for CC50 at 72 h: HEL cells
# How it was run: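 HEL cells were seeded at 5×10^3 cells/well and allowed to grow for 24 h. Medium with varying compound concentrations was then added, and cells were incubated for 3 days at 37 °C before counting with a Coulter counter.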
# Human alphaherpesvirus 1 [7] = assay: Antiviral activity against thymidine kinase-deficient acyclovir-resistant Herpes simplex virus 1 KOS infected in HEL cells assessed as inhibition of virus plaque formation; format: functional, cell-based; conditions: Human alphaherpesvirus 1, KOS
# Human alphaherpesvirus 3 [8] = assay: Antiviral activity against thymidine kinase deficient Varicella-Zoster virus YS-R infected in HEL cells assessed as inhibition of virus plaque formation; format: functional, cell-based; conditions: Human alphaherpesvirus 3, YS-R; how it was run: as §1
# Human betaherpesvirus 5 [9] = assay: Antiviral activity against Human cytomegalovirus AD169 infected in HEL cells assessed as inhibition of virus plaque formation; format: functional, cell-based; conditions: Human betaherpesvirus 5, AD169, HEL
Structure (SMILES),EC50 (Human alphaherpesvirus 3 [1]) [µM],MCC at 72 h [2] [µM],EC50 (Human betaherpesvirus 5 [3]) [µM],EC50 (Human alphaherpesvirus 3 [4]) [µM],EC50 (Human alphaherpesvirus 1 [5]) [µM],EC50 (Human alphaherpesvirus 2) [µM],CC50 [6] [µM],EC50 (Human alphaherpesvirus 1 [7]) [µM],CC50 at 72 h [6] [µM],EC50 (Human alphaherpesvirus 3 [8]) [µM],EC50 (Human betaherpesvirus 5 [9]) [µM]
c1ccc(-c2ccc(Cn3cc(CN4CCCCC4)c4ccccc43)cc2)cc1,> 4,20,> 4,> 4,> 20,> 20,6.9,> 20,–,–,–
Cn1cc(CCN(CCc2ccc(-c3ccccc3)cc2)C(=O)CCN2CCOCC2)c2ccccc21,> 4,20,–,> 4,–,–,–,–,–,–,–
CCCn1cc(C(=O)c2ccc(Cl)cc2)c2ccccc21,> 100,> 100,> 100,> 100,> 100,> 100,> 100,> 100,–,–,–
Nc1nc2c(ncn2COCCO)c(=O)[nH]1 [ACYCLOVIR],–,250 to 440,–,–,–,–,–,–,191 to 224,–,–
CC(=O)N(CCc1cn(C)c2ccccc12)Cc1ccc(-c2ccccc2)cc1,> 20,100,–,> 20,–,–,–,–,–,–,–
CC(=O)N(CCc1cn(C)c2ccccc12)Cc1ccc(Oc2ccccc2)cc1,> 4,20,–,> 4,–,–,–,–,–,–,–
CC(=O)N(CCc1ccc(-c2ccccc2)cc1)CCc1cn(C)c2ccccc12,2.5 to 3.6,20 to 35,> 4,1.7 to 3.1,> 100,> 100,31 to 39,> 100,–,2.1,–
CC(=O)N(CCc1cn(C)c2ccccc12)Cc1ccc2ccccc2c1,> 4,20,–,> 4,–,–,–,–,–,–,–
O=c1[nH]c(=O)n([C@H]2C[C@H](O)[C@@H](CO)O2)cc1/C=C/Br [BRIVUDINE],0.019 to 0.035,250 to 300,–,33 to 143,–,96,–,–,160 to 300,–,–
CCCn1cc(CN2CCCCC2)c2cc(CNc3ccc(Cl)cc3)ccc21,> 4,20,> 4,> 4,> 20,> 20,15,> 20,–,–,–
Cn1cc(CCNCCc2ccc(-c3ccccc3)cc2)c2ccccc21,–,> 4,> 4,> 4,> 100,> 100,20,> 100,–,–,> 4
CC(=O)N(CCc1cn(C)c2ccccc12)c1ccc2ccccc2c1,> 4,20,–,> 4,–,–,–,–,–,–,–
Nc1nc(O)c2ncn(COC(CO)CO)c2n1 [GANCICLOVIR],–,> 100,–,–,–,–,–,–,–,–,–
Nc1ccn(C[C@@H](CO)OCP(=O)(O)O)c(=O)n1 [CIDOFOVIR],–,> 250,–,–,0.4,0.7,–,–,–,–,–
CC(=O)N(CCc1cn(C)c2ccccc12)c1cccc2ccccc12,> 20,100,–,> 20,–,–,–,–,–,–,–
Cn1cc(CCNc2ccc3ccccc3c2)c2ccccc21,> 100,> 100,100,> 100,> 100,> 100,41,> 100,–,–,76
Cn1cc(CCN(CCc2ccc(-c3ccccc3)cc2)C(=O)C2CCCCC2)c2ccccc21,> 4,20,–,> 4,–,–,–,–,–,–,–
Cn1cc(CCNCc2ccc(Cl)cc2)c2ccccc21,> 4,20,> 20,> 4,> 20,> 20,22,> 20,–,–,> 20
CC(=O)N(CCc1cn(C)c2ccccc12)Cc1cccc2ccccc12,> 20,100,–,> 20,–,–,–,–,–,–,–
CCCn1cc(CN2CCCCC2)c2ccccc21,> 100,> 100,> 4,> 100,> 100,> 100,> 100,> 100,–,–,> 4
CCCn1cc(CNCCc2ccc(-c3ccccc3)cc2)c2ccccc21,> 0.8,4,> 0.16,> 0.8,> 100,> 100,1.7,> 100,–,–,–
Cn1cc(CCN(CCc2ccc(-c3ccccc3)cc2)C(=O)c2ccccc2)c2ccccc21,20,> 100,–,20,–,–,–,–,–,–,–
Cn1cc(CCN(CCc2ccc(-c3ccccc3)cc2)C(=O)OC(C)(C)C)c2ccccc21,> 4,20,–,> 4,–,–,–,–,–,–,–
CCCn1cc(CNCCc2ccc(-c3ccccc3)cc2)c2cc(CNc3ccc(Cl)cc3)ccc21,> 4,20,> 4,> 4,> 4,> 4,9.7,> 4,–,–,–
COC(=O)c1ccc(CNCCc2cn(Cc3ccc(-c4ccccc4)cc3)c3ccccc23)cc1,–,20,> 4,> 4,> 100,> 100,7.3,> 100,–,> 4,> 4
COc1ccc(CNCCc2cn(C)c3ccccc23)cc1,> 20,100,> 20,> 20,> 20,> 20,28,> 20,–,–,> 20
CCCn1cc(CN2CCCCC2)c2cc(NC(=O)c3ccccc3)ccc21,> 20,100,> 20,> 20,> 100,> 100,31,> 100,–,–,–
